Our source for the Activity and CC50 values is ChEMBL document CHEMBL1811830, “Synthesis, structure and cytotoxicity of 3-C, N, S, Se substituted benzo[b]selenophene derivatives” (Eur J Med Chem, 2011).

The subject of data set [1] is HT-1080. Kind of data set: Cytotoxicity against human HT1080 cells assessed as nitric oxide concentration at 100 ug/ml after 72 hrs by crystal violet coloration assay (reference value: 100%). It is filed as functional.
Data set [2] deals with HT-1080. Kind of data set: Cytotoxicity against human HT1080 cells after 72 hrs by MTT assay. Conditions: for CC50: HT-1080, 72 h, read-out: TD50 (the source's name). It is filed as functional. The method in brief:
(§1)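 Cells from passages 1–4 after thawing, seeded at about 2–5·10⁴ cells/mL with compounds added immediately. Incubation 72 h, 37 °C, 5% CO₂. MTT read-out: medium replaced with fresh medium containing 10 mM HEPES, MTT (2 mg/mL in HBSS) added for 3 h. Dissolved in DMSO plus glycine buffer pH 10.5, absorbance 540 nm. TD50 = concentration giving 50% cell kill, averaged from CV and MTT.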
(In general: Formazan colour is commonly taken as a measure of viable cells.)

The test system of data set [3] is MG-22A. In words: Cytotoxicity against mouse MG-22A cells after 72 hrs by MTT assay. In kind it is functional. The note with it: for CC50: read-out: TD50 (the source's name). The method in brief:
as §1

Data set [4] deals with MG-22A. In words: Cytotoxicity against mouse MG-22A cells assessed as nitric oxide concentration at 100 ug/ml after 72 hrs by crystal violet coloration assay (reference value: 100%). It is filed as functional.
The nature of data set [5]: (§2) Cytotoxicity against mouse NIH/3T3 cells after 72 hrs by MTT assay. It is filed as cell-based, NIH3T3. Conditions: NIH/3T3 cells, read-out: TD50. The method in brief: as §1
Data set [6] relates to HT-1080. Kind of data set: Induction of apoptosis in human HT1080 cells assessed as change in cell phenotype after 72 hrs by acridine orange staining based fluorescence microscopic analysis. In kind it is functional. The method in brief: (§3)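 Adherent cells treated 72 h, 37 °C, 5% CO₂, in 96-well plates. Stained 2 min with acridine orange 10 μg/mL in PBS pH 7.4, washed once with PBS, then viewed in PBS by inverted fluorescence microscopy. Chromatin condensation shown by DNA staining: living cells green, apoptotic cells orange/yellow, necrotic cells red.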

The subject of data set [7] is NIH3T3. Kind of data set: Induction of apoptosis in mouse NIH/3T3 cells after 72 hrs by acridine orange staining based fluorescence microscopic analysis. It is filed as cell-based. The note with it: nih3t3, 72 h. In a few lines:
as §3

Data set [8] concerns HT-1080. Kind of data set: Induction of mitochondria mediated apoptosis in human HT1080 cells assessed as change in cell phenotype after 72 hrs by acridine orange staining based fluorescence microscopic analysis. In kind it is functional. The method in brief: as §3
In data set [9] the test system is HT-1080. Kind of data set: Induction of apoptosis in human HT1080 cells assessed as nucleus fragmentation after 72 hrs by acridine orange staining based fluorescence microscopic analysis. It is filed as functional, cell-based. In a few lines:
as §3

The subject of data set [10] is HT-1080. Kind of data set: Induction of apoptosis in human HT1080 cells assessed as change in cell morphology after 72 hrs by acridine orange staining based fluorescence microscopic analysis. It is filed as functional. In a few lines:
as §3

The subject of data set [11] is NIH3T3. Described as §2. It is filed as cell-based. The note with it: nih3t3, 72 h. The method in brief: as §1

In brackets after ≈: the same amount, converted by molar mass. Activity calls are given as the source filed them. No cut-off for these calls is given here.

With `CCOC(=O)c1[se]c2ccccc2c1-c1ccc(C)s1`, the Activity with HT-1080 [1] and with MG-22A [4] was 350% in each case. Moreover, the CC50 was found to be 16 µg/mL (≈ 45.8 µM) in the data set on HT-1080 [2] and 19.5 µg/mL (≈ 55.8 µM) with MG-22A [3]. For the same compound, in data set [5], the CC50 at 72 h turned out to be 15 µg/mL (≈ 42.9 µM).

Regarding `CCOC(=O)c1[se]c2ccccc2c1C#Cc1ccccc1`, the Activity with HT-1080 [1] came out at 15%; with MG-22A [4] it was 10%. Moreover, the CC50 in the data set with HT-1080 [2] stood at 76 µg/mL (≈ 215 µM); in the data set on MG-22A [3], 87 µg/mL (≈ 246 µM). Also, the CC50 at 72 h in [5] was determined as 614 µg/mL (≈ 1740 µM).

Consider `O=c1c2[se]c3ccccc3c2nc2ccccn12`, for which the figures for the Activity with HT-1080 [1], with MG-22A [4] and in the data set with NIH3T3 [7] were 5%, 7% and “Toxic”, respectively. The CC50 in the data set with HT-1080 [2] and in the data set on MG-22A [3] was 3 µg/mL (≈ 10 µM) in each case. Also, in data set [5], the CC50 at 72 h is 31 µg/mL (≈ 104 µM). In the data set with HT-1080 [6], the outcome was Active.

For `CCOC(=O)c1[se]c2ccccc2c1Nc1cccnc1`, the Activity is 12% in the data set on HT-1080 [1] and 9% with MG-22A [4]. The result in the data set on HT-1080 [2] and with MG-22A [3] was inactive. Further, the CC50 at 72 h in data set [5] came to 1000 µg/mL (≈ 2900 µM).

In the case of `O=c1c2[se]c3ccccc3c2nc2c(Cl)cc(C(F)(F)F)cn12`, the Activity worked out at 2% in the data set with HT-1080 [1] and 8% in the data set on MG-22A [4]. The CC50 was 3.5 µg/mL (≈ 8.71 µM) with HT-1080 [2] and 2.75 µg/mL (≈ 6.85 µM) in the data set on MG-22A [3]. Moreover, the CC50 at 72 h in data set [5] was found to be 31 µg/mL (≈ 77.2 µM). Besides, the result in the data set on HT-1080 [8] was Active.

For `CCOC(=O)c1[se]c2ccccc2c1-c1cc(F)c(F)c(F)c1`, the Activity in the data set with HT-1080 [1] was determined as 6%; in the data set with MG-22A [4], 12%. Further, the result with HT-1080 [2] was inactive. In the data set on MG-22A [3], the CC50 was found to be 81.5 µg/mL (≈ 213 µM). Further, the CC50 at 72 h in [5] amounted to 100 µg/mL (≈ 261 µM).

For `CCOC(=O)c1[se]c2ccccc2c1-c1ccc(C#N)cc1`, the Activity with HT-1080 [1] amounted to 8%; in the data set with MG-22A [4] it was 7%. Besides, the outcome in the data set with HT-1080 [2] and in the data set with MG-22A [3] was inactive. Moreover, in [5], the CC50 at 72 h came to 684 µg/mL (≈ 1930 µM).

With `O=c1c2[se]c3ccccc3c2nc2ccc(Cl)cn12`, the Activity with HT-1080 [1] is reported as 3%; in the data set on MG-22A [4] it was 40%; in the data set with NIH3T3 [7], “Toxic”. In addition, the CC50 in the data set with HT-1080 [2] and in the data set on MG-22A [3] was 3 µg/mL (≈ 8.99 µM) each time. Besides, the CC50 at 72 h in [5] came out at 32 µg/mL (≈ 95.9 µM). In addition, the result in the data set on HT-1080 [9] was Active.

On to `CCOC(=O)c1[se]c2ccccc2c1-c1ccsc1`, for which the Activity was 13% in the data set with HT-1080 [1] and 14% with MG-22A [4]. For the same compound, the outcome in the data set on HT-1080 [2] and in the data set with MG-22A [3] was inactive. The CC50 at 72 h in data set [5] is 31 µg/mL (≈ 92.5 µM).

Consider `O=c1c2[se]c3ccccc3c2nc2sc3ccccc3n12`, for which the Activity with HT-1080 [1] is on record as 2%; with MG-22A [4] it was 3%. In addition, the CC50 came to 8.5 µg/mL (≈ 23.9 µM) in the data set with HT-1080 [2] and 9.5 µg/mL (≈ 26.7 µM) in the data set on MG-22A [3]. Also, the CC50 at 72 h in [5] amounted to 27 µg/mL (≈ 76 µM). Besides, the result with HT-1080 [10] was Active.

Regarding `Cc1csc2nc3c([se]c4ccccc43)c(=O)n12`, the Activity in the data set on HT-1080 [1] is 2%; in the data set on MG-22A [4], 4%. Besides, the outcome in the data set on HT-1080 [2] and with MG-22A [3] was inactive. In addition, the CC50 at 72 h in data set [5] was determined as 21 µg/mL (≈ 65.8 µM).

As to `CCOC(=O)c1[se]c2ccccc2c1-c1ccccc1`, the results for the Activity in the data set on HT-1080 [1] and with MG-22A [4] were 25% and 23%, respectively. Besides, the CC50 in the data set on HT-1080 [2] is 65 µg/mL (≈ 197 µM). Moreover, in the data set on MG-22A [3], the outcome was inactive. Further, the CC50 at 72 h in [5] came to 16 µg/mL (≈ 48.6 µM).

Regarding `CCOC(=O)c1[se]c2ccccc2c1Br`, the values for the Activity with HT-1080 [1] and with MG-22A [4] were 14% and 40%, respectively. Further, the result in the data set on HT-1080 [2] was inactive. In addition, in the data set with MG-22A [3], the CC50 came to 40.5 µg/mL (≈ 122 µM). Moreover, in data set [5], the CC50 at 72 h came out at 896 µg/mL (≈ 2700 µM).

With `CCOC(=O)c1[se]c2ccccc2c1Sc1ncccn1`, the results for the Activity in the data set on HT-1080 [1] and with MG-22A [4] were 8% and 7%, respectively. Moreover, the outcome in the data set on HT-1080 [2] and with MG-22A [3] was inactive. Further, in data set [5], the CC50 at 72 h is 840 µg/mL (≈ 2310 µM).

Take `CCOC(=O)c1[se]c2ccccc2c1C#CC1=CCCCC1`: the Activity with HT-1080 [1] and with MG-22A [4] was 200% each time. The CC50 in the data set on HT-1080 [2] is 32.5 µg/mL (≈ 91 µM); with MG-22A [3], 32 µg/mL (≈ 89.6 µM). The CC50 at 72 h in [5] turned out to be 120 µg/mL (≈ 336 µM).

For the compound `O=c1c2[se]c3ccccc3c2nc2c3ncccc3ccn12`, the results for the Activity in the data set with HT-1080 [1] and in the data set with MG-22A [4] were 20% and 3%, respectively. Besides, the result with HT-1080 [2] and in the data set with MG-22A [3] was inactive. Moreover, in data set [5], the CC50 at 72 h turned out to be 56 µg/mL (≈ 160 µM).

Regarding `O=c1c2[se]c3ccccc3c2nc2cnccn12`, the figures for the Activity in the data set with HT-1080 [1] and in the data set with MG-22A [4] were 2% and 7%, respectively. The outcome in the data set on HT-1080 [2] and in the data set with MG-22A [3] was inactive. For the same compound, the CC50 at 72 h in [5] is 27 µg/mL (≈ 89.9 µM).

Regarding `CCOC(=O)c1[se]c2ccccc2c1-c1ccc(OC(C)C)cc1`, the Activity in the data set on HT-1080 [1] is listed as 9%; with MG-22A [4] it was 15%; in the data set with NIH3T3 [11], “Non-toxic”. Also, the outcome in the data set with HT-1080 [2] and with MG-22A [3] was inactive.
